Laboratory results reported in ChEMBL document CHEMBL1123103, “Pyrimidinones. 1. 2-Amino-5-halo-6-aryl-4(3H)-pyrimidinones. Interferon-inducing antiviral agents” (1985).

How the values were obtained:
Assay type in all cases: functional
Semliki Forest virus [1] = experiment: Effective dose administered perorally againist Forest virus infected mice; settings: po
Summary of the method: (§1)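 ICR or CD-1 mice of both sexes got one drug dose by the route in the line (ip, po or sc). The drug was a suspension in 0.9% NaCl or in a CMC/polysorbate 80/benzyl alcohol/NaCl vehicle. […] Deaths were recorded daily for 6 days, 24 mice/group. ED50 is the minimal dose protecting 50% of mice, by probit analysis.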

Human alphaherpesvirus 1 = experiment: Intraperitoneal administration against herpes simplex virus type-1 (HSV-1) infected mice
Summary of the method: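 ICR or CD-1 mice got drug ip in saline as the total daily dose (mg/kg/day). It was split into doses at -40, -28, -20, -3 and +3 h relative to ip inoculation with 5.6×10^4 pfu HSV-1. Mice were followed for 22 days, 15/group. Protection index = (control mortality − treated mortality)/control mortality; >0.25 counted active. Only the lowest protective dose is recorded.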

Semliki Forest virus [2] = experiment: Antiviral activity against Forest virus (SFV); summary of the method: as §1
Semliki Forest virus [3] = experiment: Effective dose administered subcutaneously againist Forest virus infected mice; settings: sc; summary of the method: as §1
[4] = tested on: Vesicular stomatitis virus; experiment: Evaluation for serum interferon response from a single 800 mg/kg intraperitoneal administration in vesicular stomatitis virus on […] cells.
Summary of the method: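 Mice got a single ip 800 mg/kg dose. Blood was drawn 3, 6, 8 and 12 h later from five mice per group and pooled. Interferon titer was measured by plaque reduction with vesicular stomatitis virus on L929 cells. Titer is the reciprocal serum dilution cutting plaques by 50% versus untreated cultures. Peak response within 24 h was banded: ≥2000, ~500-1000, ~50-500, ~10-50 U/mL.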

Nc1nc(O)c(Cl)c(-c2cc(Cl)ccc2Cl)n1 gave an ED50 (Semliki Forest virus [1]) of 200 mg/kg, a Protection index (Human alphaherpesvirus 1) of 0.47 and an ED50 (Semliki Forest virus [2]) of 120 mg/kg. The ED50 (Semliki Forest virus [3]) was 115 mg/kg and the IFN [4] was “>=2000 ml”.

With Nc1nc(O)c(Br)c(-c2ccccn2)n1 the ED50 (Semliki Forest virus [1]) was 310 mg/kg, the ED50 (Semliki Forest virus [2]) was 75 mg/kg and the ED50 (Semliki Forest virus [3]) was 65 mg/kg. For the same compound, the IFN [4] was “>=2000 ml”.

With Nc1nc(O)c(Cl)c(-c2ccccc2)n1 the ED50 (Semliki Forest virus [1]) was 90 mg/kg, the Protection index (Human alphaherpesvirus 1) was 0.62 and the ED50 (Semliki Forest virus [2]) was 100 mg/kg. For the same compound, the ED50 (Semliki Forest virus [3]) was 105 mg/kg and the IFN [4] was “>=2000 ml”.

Nc1nc(O)c(Cl)c(-c2cccc([N+](=O)[O-])c2)n1 gave an ED50 (Semliki Forest virus [1]) greater than 400 mg/kg, a Protection index (Human alphaherpesvirus 1) of 0.92 and an ED50 (Semliki Forest virus [2]) of 140 mg/kg. The ED50 (Semliki Forest virus [3]) was 380 mg/kg and the IFN [4] was 50 units/mL.

Nc1nc(O)c(Cl)c(-c2cccc(Cl)c2)n1 was tested, and the ED50 (Semliki Forest virus [1]) was greater than 400 mg/kg, the Protection index (Human alphaherpesvirus 1) was 0.86 and the ED50 (Semliki Forest virus [2]) was 135 mg/kg. It also gave an ED50 (Semliki Forest virus [3]) greater than 400 mg/kg and an IFN [4] of 50 units/mL.

Compound Nc1nc(O)c(I)c(-c2cccnc2)n1 has an ED50 (Semliki Forest virus [1]) greater than 400 mg/kg, a Protection index (Human alphaherpesvirus 1) of 0 and an ED50 (Semliki Forest virus [2]) of 130 mg/kg. For the same compound, the ED50 (Semliki Forest virus [3]) was 175 mg/kg and the IFN [4] was 50 units/mL.

Nc1nc(O)c(I)c(-c2cc(Cl)cc(Cl)c2)n1 showed an ED50 (Semliki Forest virus [1]) greater than 400 mg/kg, a Protection index (Human alphaherpesvirus 1) of 0.4 and an ED50 (Semliki Forest virus [2]) of 140 mg/kg. The ED50 (Semliki Forest virus [3]) was 225 mg/kg and the IFN [4] was 50 units/mL.

Nc1nc(O)c(I)c(-c2ccccn2)n1 was tested, and the ED50 (Semliki Forest virus [1]) was 235 mg/kg, the ED50 (Semliki Forest virus [2]) was 215 mg/kg and the ED50 (Semliki Forest virus [3]) was greater than 400 mg/kg. For the same compound, the IFN [4] was “>=2000 ml”.

Nc1nc(O)c(I)c(-c2ccc(F)cc2)n1 showed an ED50 (Semliki Forest virus [1]) of 260 mg/kg, a Protection index (Human alphaherpesvirus 1) of 0.29 and an ED50 (Semliki Forest virus [2]) of 245 mg/kg. The ED50 (Semliki Forest virus [3]) was 250 mg/kg and the IFN [4] was “>=2000 ml”.

Nc1nc(O)c(I)c(-c2cc(F)ccc2F)n1 was tested, and the ED50 (Semliki Forest virus [1]) was greater than 400 mg/kg, the Protection index (Human alphaherpesvirus 1) was 0 and the ED50 (Semliki Forest virus [2]) was 95 mg/kg. The IFN [4] was “>=2000 ml”.

With Nc1nc(O)c(I)c(-c2ccccc2)n1 the ED50 (Semliki Forest virus [1]) was greater than 400 mg/kg, the Protection index (Human alphaherpesvirus 1) was 0.86 and the ED50 (Semliki Forest virus [2]) was 50 mg/kg. The ED50 (Semliki Forest virus [3]) was 25 mg/kg and the IFN [4] was 50 units/mL.

Nc1nc(O)c(I)c(-c2cc(F)cc(F)c2)n1 showed an ED50 (Semliki Forest virus [1]) greater than 400 mg/kg, a Protection index (Human alphaherpesvirus 1) of 0 and an ED50 (Semliki Forest virus [2]) of 230 mg/kg. For the same compound, the IFN [4] was “>=2000 ml”.

Nc1nc(O)c(I)c(-c2cc(Cl)ccc2Cl)n1 showed an ED50 (Semliki Forest virus [1]) of 75 mg/kg, a Protection index (Human alphaherpesvirus 1) of 0 and an ED50 (Semliki Forest virus [2]) of 305 mg/kg. For the same compound, the ED50 (Semliki Forest virus [3]) was 115 mg/kg and the IFN [4] was “>=2000 ml”.

Nc1nc(O)c(I)c(-c2cccc(C(F)(F)F)c2)n1 gave an ED50 (Semliki Forest virus [1]) greater than 400 mg/kg, a Protection index (Human alphaherpesvirus 1) of 0.36 and an ED50 (Semliki Forest virus [2]) of 160 mg/kg. The ED50 (Semliki Forest virus [3]) was greater than 400 mg/kg and the IFN [4] was “>=2000 ml”.

For Nc1nc(O)c(Br)c(-c2ccco2)n1, the ED50 (Semliki Forest virus [1]) was greater than 400 mg/kg, the Protection index (Human alphaherpesvirus 1) was 0.14 and the ED50 (Semliki Forest virus [2]) was 295 mg/kg. The ED50 (Semliki Forest virus [3]) was greater than 400 mg/kg and the IFN [4] was 50 units/mL.

Nc1nc(O)c(I)c(-c2ccc(Cl)c(Cl)c2)n1 was tested, and the ED50 (Semliki Forest virus [1]) was greater than 400 mg/kg, the Protection index (Human alphaherpesvirus 1) was 0.36 and the ED50 (Semliki Forest virus [2]) was 115 mg/kg. For the same compound, the ED50 (Semliki Forest virus [3]) was 240 mg/kg and the IFN [4] was “>=2000 ml”.

In the case of Nc1nc(O)c(Br)c(-c2cc(Cl)ccc2Cl)n1, the ED50 (Semliki Forest virus [1]) is reported as greater than 400 mg/kg, the ED50 (Semliki Forest virus [2]) is reported as 180 mg/kg and the ED50 (Semliki Forest virus [3]) is reported as greater than 400 mg/kg. For the same compound, the IFN [4] was “>=2000 ml”.

COc1ccccc1-c1nc(N)nc(O)c1I gave an ED50 (Semliki Forest virus [1]) greater than 400 mg/kg, a Protection index (Human alphaherpesvirus 1) of 0.69 and an ED50 (Semliki Forest virus [2]) of 25 mg/kg. It also gave an ED50 (Semliki Forest virus [3]) of 120 mg/kg and an IFN [4] of 50 units/mL.

Nc1nc(O)c(Br)c(-c2cccc(F)c2F)n1 was tested, and the ED50 (Semliki Forest virus [1]) was 330 mg/kg, the Protection index (Human alphaherpesvirus 1) was 0.54 and the ED50 (Semliki Forest virus [2]) was 115 mg/kg. For the same compound, the IFN [4] was “>=2000 ml”.

COc1ccccc1-c1nc(N)nc(O)c1Br was tested, and the ED50 (Semliki Forest virus [1]) was greater than 400 mg/kg, the Protection index (Human alphaherpesvirus 1) was 0.92 and the ED50 (Semliki Forest virus [2]) was 15 mg/kg. The ED50 (Semliki Forest virus [3]) was 100 mg/kg and the IFN [4] was 50 units/mL.

Nc1nc(O)c(I)c(-c2cccc([N+](=O)[O-])c2)n1 showed an ED50 (Semliki Forest virus [1]) greater than 400 mg/kg, a Protection index (Human alphaherpesvirus 1) of 0.6 and an ED50 (Semliki Forest virus [2]) of 90 mg/kg. For the same compound, the ED50 (Semliki Forest virus [3]) was 155 mg/kg and the IFN [4] was “>=2000 ml”.

Nc1nc(O)c(Br)c(-c2cccc(Cl)c2)n1 gave an ED50 (Semliki Forest virus [1]) greater than 400 mg/kg, a Protection index (Human alphaherpesvirus 1) of 0.78 and an ED50 (Semliki Forest virus [2]) of 30 mg/kg. The ED50 (Semliki Forest virus [3]) was 300 mg/kg and the IFN [4] was “>=2000 ml”.
